Assay results published in ChEMBL document CHEMBL5705890, “Antitumor activity of an allosteric inhibitor of centromere-associated protein-E” (Proc Natl Acad Sci U S A, 2010).

How the values were obtained:
Centromere protein E = Centromere protein E (Canis lupus familiaris, UniProt A0A8P0P634); experiment: Binding affinity to wild-type dog CENP-E assessed as inhibition constant
HEC-1B cell line = experiment: Anticancer activity against human HEC-1B cells assessed as cell growth inhibition measured after 72 hrs by DAPI staining based analysis; type: functional
HN5 = experiment: Anticancer activity against human HN5 cells assessed as cell doubling measured for 72 hrs by DAPI staining based analysis; type: functional
A204 = experiment: Anticancer activity against human A204 cells assessed as cell doubling measured for 72 hrs by DAPI staining based analysis; type: functional
MOLT-16 = experiment: Anticancer activity against human MOLT-16 cells assessed as cell growth inhibition measured after 72 hrs by DAPI staining based analysis; type: functional
[1] = Anticancer activity against human COLO-704 cells assessed as cell growth inhibition measured after 72 hrs by DAPI staining based analysis; type: functional
Method in brief: (§1)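 Cells seeded, DAPI-stained DNA content of fixed cells read by imaging 24 h after seeding (T0), and again after a further 72 h exposure to a range of drug concentrations (T72). T72 values were normalized to T0. Curve fits gave the concentration producing 50% growth inhibition relative to T0 and Ymax (GI50).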

BeWo = experiment: Anticancer activity against human BeWo cells assessed as cell growth inhibition measured after 72 hrs by DAPI staining based analysis; type: functional
Method in brief: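 Cells were seeded, and DNA content at 24 h after seeding (T0) was read by imaging of fixed, DAPI-stained cells. Cells were then exposed to a range of drug concentrations for a further 72 h (T72) and DNA content was read again. T72 values were normalized to T0, and GI50 was taken from curve fits as the concentration giving 50% growth inhibition relative to T0 and Ymax.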

MDA-MB-175-VII = experiment: Anticancer activity against human MDA-MB-175-VII cells assessed as cell growth inhibition measured after 72 hrs by DAPI staining based analysis; type: functional
A549 [2] = experiment: Antitumor activity against human A549 cells in xenograft model assessed as tumor growth delay at 125 mg/kg relative to control; type: functional
OV-90 = experiment: Anticancer activity against human OV-90 cells assessed as cell growth inhibition measured after 72 hrs by DAPI staining based analysis; type: functional
CRO-AP2 = experiment: Anticancer activity against human CRO-AP2 cells assessed as cell doubling measured for 72 hrs by DAPI staining based analysis; type: functional
UACC-62 = experiment: Anticancer activity against human UACC-62 cells assessed as cell doubling measured for 72 hrs by DAPI staining based analysis; type: functional
SW 962 = experiment: Anticancer activity against human SW 962 cells assessed as cell doubling measured for 72 hrs by DAPI staining based analysis; type: functional
NCI-H187 = experiment: Anticancer activity against human NCI-H187 cells assessed as cell growth inhibition measured after 72 hrs by DAPI staining based analysis; type: functional
COLO 320DM = experiment: Anticancer activity against human COLO 320DM cells assessed as cell doubling measured for 72 hrs by DAPI staining based analysis; type: functional
SW-620 = experiment: Anticancer activity against human SW620 cells assessed as cell doubling measured for 72 hrs by DAPI staining based analysis; type: functional
[3] = test system: KATO III stomach cancer cell line; experiment: Anticancer activity against human KATO III stomach cancer cell line cells assessed as cell doubling measured for 72 hrs by DAPI staining based analysis; type: functional
ARH-77 = experiment: Anticancer activity against human ARH-77 cells assessed as cell doubling measured for 72 hrs by DAPI staining based analysis; type: functional
MC-IXC = experiment: Anticancer activity against human MC-IXC cells assessed as cell doubling measured for 72 hrs by DAPI staining based analysis; type: functional
NCI-H596 = experiment: Anticancer activity against human NCI-H596 cells assessed as cell doubling measured for 72 hrs by DAPI staining based analysis; type: functional
RL95-2 = experiment: Anticancer activity against human RL95-2 cells assessed as cell growth inhibition measured after 72 hrs by DAPI staining based analysis; type: functional
EKVX = experiment: Anticancer activity against human EKVX cells assessed as cell doubling measured for 72 hrs by DAPI staining based analysis; type: functional
MCF7 = experiment: Antitumor activity against human MCF7 cells in xenograft model assessed as tumor growth delay at 125 mg/kg relative to control; type: functional
U-251 [4] = experiment: Anticancer activity against human U-251 cells assessed as cell doubling measured for 72 hrs by DAPI staining based analysis; type: functional
[5] = Antitumor activity against human MV-522 cells in xenograft model assessed as tumor growth delay at 125 mg/kg relative to control; type: functional
Malme-3M = experiment: Anticancer activity against human Malme-3M cells assessed as cell doubling measured for 72 hrs by DAPI staining based analysis; type: functional
Capan-2 = experiment: Anticancer activity against human Capan-2 cells assessed as cell growth inhibition measured after 72 hrs by DAPI staining based analysis; type: functional; method in brief: as §1
YAPC = experiment: Anticancer activity against human YAPC cells assessed as cell growth inhibition measured after 72 hrs by DAPI staining based analysis; type: functional
A549 [6] = experiment: Antitumor activity against human A549 cells in xenograft model assessed as tumor growth delay at 62.5 mg/kg relative to control; type: functional
MDA-MB-231 = experiment: Antitumor activity against human MDA-MB-231 cells in xenograft model assessed as difference between median time to endpoint time of treated versus control group at 125 mg/kg; type: functional
HEC-1-A = experiment: Anticancer activity against human HEC-1-A cells assessed as cell growth inhibition measured after 72 hrs by DAPI staining based analysis; type: functional
[7] = target: Centromere-associated protein E (Homo sapiens, UniProt Q02224); experiment: Inhibition of microtubule-stimulated ATPase activity of C-terminal 6-his-tagged CENP-E (2 to 340 residues)(unknown origin) expressed in Escherichia coli BL21(DE3) in presence of ATP
Method in brief: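 Steady-state ATPase of CENP-E motor domain, residues 2–340 with C-terminal 6-His tag, expressed in E. coli BL21(DE3). Run at 1 nM enzyme, 500 μM ATP and 5 μM paclitaxel-stabilized microtubules in PEM25 (25 mM PIPES-K pH 6.8, 2 mM MgCl2, 1 mM EGTA) plus 10 μM paclitaxel. IC50 taken from concentration-response curves.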

SK-OV-3 = experiment: Antitumor activity against human SK-OV-3 cells in xenograft model assessed as difference between median time to endpoint time of treated versus control group at 125 mg/kg; type: functional
MX1 = experiment: Antitumor activity against human MX1 cells in xenograft model assessed as difference between median time to endpoint time of treated versus control group at 125 mg/kg; type: functional
SJRH30 = experiment: Anticancer activity against human SJRH30 cells assessed as cell doubling measured for 72 hrs by DAPI staining based analysis; type: functional
U-251 [8] = experiment: Anticancer activity against human U-251 cells assessed as cell growth inhibition measured after 72 hrs by DAPI staining based analysis; type: functional
SK-MEL-28 = experiment: Anticancer activity against human SK-MEL-28 cells assessed as cell growth inhibition measured after 72 hrs by DAPI staining based analysis; type: functional
SW 954 = experiment: Anticancer activity against human SW 954 cells assessed as cell growth inhibition measured after 72 hrs by DAPI staining based analysis; type: functional

Sequence of Centromere protein E (A0A8P0P634 whole entry): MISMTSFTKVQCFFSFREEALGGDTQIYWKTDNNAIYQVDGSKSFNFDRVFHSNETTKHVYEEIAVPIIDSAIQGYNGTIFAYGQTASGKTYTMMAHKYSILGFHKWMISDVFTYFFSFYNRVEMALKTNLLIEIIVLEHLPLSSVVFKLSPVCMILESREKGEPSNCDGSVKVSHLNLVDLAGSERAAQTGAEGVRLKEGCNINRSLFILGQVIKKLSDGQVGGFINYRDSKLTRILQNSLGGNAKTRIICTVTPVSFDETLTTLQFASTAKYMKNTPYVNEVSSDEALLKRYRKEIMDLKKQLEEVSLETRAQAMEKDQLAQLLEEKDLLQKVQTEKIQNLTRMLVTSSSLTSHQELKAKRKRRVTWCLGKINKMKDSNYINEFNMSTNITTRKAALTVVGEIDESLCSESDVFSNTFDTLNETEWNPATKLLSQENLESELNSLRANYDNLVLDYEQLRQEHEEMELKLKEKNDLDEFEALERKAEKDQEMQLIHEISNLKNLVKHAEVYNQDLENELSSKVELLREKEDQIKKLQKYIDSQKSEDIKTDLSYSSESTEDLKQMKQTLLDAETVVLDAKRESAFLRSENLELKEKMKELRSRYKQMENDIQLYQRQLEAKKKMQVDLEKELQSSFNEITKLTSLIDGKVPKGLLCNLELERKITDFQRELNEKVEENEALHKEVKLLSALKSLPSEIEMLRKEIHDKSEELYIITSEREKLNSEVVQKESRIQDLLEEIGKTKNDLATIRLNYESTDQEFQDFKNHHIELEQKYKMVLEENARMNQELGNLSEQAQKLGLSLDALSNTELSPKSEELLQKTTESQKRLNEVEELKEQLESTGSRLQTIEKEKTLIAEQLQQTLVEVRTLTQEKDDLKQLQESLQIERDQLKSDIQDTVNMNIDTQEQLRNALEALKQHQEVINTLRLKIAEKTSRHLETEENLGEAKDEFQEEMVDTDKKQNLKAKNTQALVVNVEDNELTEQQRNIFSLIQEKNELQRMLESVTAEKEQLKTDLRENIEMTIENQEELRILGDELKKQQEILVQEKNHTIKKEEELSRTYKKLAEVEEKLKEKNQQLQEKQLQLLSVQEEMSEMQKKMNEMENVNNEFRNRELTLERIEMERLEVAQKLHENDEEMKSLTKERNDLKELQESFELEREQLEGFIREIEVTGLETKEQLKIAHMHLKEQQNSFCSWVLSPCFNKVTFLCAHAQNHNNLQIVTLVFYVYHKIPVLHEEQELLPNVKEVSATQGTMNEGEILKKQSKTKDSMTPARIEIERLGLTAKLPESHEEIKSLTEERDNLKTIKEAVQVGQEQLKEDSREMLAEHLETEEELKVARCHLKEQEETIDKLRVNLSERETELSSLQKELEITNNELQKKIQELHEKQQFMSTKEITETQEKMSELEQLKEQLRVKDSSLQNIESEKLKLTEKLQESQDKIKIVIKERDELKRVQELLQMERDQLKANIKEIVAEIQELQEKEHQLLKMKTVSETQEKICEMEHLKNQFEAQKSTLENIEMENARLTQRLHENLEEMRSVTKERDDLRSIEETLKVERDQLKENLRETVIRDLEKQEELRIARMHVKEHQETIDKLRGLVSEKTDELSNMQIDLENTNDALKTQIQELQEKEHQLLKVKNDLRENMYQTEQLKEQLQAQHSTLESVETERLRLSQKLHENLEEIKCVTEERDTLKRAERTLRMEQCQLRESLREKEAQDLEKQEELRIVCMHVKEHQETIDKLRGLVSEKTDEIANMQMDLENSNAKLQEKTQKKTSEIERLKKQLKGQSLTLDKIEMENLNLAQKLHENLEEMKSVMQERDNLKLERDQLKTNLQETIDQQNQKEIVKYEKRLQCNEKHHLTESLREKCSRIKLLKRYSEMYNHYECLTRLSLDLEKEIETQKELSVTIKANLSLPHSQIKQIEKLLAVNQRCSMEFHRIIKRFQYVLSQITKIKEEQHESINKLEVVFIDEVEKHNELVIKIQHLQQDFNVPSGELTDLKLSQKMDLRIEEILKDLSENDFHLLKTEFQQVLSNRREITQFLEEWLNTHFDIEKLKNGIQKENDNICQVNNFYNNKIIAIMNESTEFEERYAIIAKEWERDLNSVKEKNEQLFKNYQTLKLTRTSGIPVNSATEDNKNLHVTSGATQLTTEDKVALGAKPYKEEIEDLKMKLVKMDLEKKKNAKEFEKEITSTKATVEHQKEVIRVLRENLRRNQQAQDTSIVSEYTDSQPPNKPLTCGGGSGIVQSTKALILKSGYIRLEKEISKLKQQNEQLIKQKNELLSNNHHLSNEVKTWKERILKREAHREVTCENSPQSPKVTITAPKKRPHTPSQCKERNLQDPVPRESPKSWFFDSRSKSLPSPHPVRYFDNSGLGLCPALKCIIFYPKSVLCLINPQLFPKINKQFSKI
Sequence of Centromere-associated protein E (Q02224 whole entry, the tested form may be a part): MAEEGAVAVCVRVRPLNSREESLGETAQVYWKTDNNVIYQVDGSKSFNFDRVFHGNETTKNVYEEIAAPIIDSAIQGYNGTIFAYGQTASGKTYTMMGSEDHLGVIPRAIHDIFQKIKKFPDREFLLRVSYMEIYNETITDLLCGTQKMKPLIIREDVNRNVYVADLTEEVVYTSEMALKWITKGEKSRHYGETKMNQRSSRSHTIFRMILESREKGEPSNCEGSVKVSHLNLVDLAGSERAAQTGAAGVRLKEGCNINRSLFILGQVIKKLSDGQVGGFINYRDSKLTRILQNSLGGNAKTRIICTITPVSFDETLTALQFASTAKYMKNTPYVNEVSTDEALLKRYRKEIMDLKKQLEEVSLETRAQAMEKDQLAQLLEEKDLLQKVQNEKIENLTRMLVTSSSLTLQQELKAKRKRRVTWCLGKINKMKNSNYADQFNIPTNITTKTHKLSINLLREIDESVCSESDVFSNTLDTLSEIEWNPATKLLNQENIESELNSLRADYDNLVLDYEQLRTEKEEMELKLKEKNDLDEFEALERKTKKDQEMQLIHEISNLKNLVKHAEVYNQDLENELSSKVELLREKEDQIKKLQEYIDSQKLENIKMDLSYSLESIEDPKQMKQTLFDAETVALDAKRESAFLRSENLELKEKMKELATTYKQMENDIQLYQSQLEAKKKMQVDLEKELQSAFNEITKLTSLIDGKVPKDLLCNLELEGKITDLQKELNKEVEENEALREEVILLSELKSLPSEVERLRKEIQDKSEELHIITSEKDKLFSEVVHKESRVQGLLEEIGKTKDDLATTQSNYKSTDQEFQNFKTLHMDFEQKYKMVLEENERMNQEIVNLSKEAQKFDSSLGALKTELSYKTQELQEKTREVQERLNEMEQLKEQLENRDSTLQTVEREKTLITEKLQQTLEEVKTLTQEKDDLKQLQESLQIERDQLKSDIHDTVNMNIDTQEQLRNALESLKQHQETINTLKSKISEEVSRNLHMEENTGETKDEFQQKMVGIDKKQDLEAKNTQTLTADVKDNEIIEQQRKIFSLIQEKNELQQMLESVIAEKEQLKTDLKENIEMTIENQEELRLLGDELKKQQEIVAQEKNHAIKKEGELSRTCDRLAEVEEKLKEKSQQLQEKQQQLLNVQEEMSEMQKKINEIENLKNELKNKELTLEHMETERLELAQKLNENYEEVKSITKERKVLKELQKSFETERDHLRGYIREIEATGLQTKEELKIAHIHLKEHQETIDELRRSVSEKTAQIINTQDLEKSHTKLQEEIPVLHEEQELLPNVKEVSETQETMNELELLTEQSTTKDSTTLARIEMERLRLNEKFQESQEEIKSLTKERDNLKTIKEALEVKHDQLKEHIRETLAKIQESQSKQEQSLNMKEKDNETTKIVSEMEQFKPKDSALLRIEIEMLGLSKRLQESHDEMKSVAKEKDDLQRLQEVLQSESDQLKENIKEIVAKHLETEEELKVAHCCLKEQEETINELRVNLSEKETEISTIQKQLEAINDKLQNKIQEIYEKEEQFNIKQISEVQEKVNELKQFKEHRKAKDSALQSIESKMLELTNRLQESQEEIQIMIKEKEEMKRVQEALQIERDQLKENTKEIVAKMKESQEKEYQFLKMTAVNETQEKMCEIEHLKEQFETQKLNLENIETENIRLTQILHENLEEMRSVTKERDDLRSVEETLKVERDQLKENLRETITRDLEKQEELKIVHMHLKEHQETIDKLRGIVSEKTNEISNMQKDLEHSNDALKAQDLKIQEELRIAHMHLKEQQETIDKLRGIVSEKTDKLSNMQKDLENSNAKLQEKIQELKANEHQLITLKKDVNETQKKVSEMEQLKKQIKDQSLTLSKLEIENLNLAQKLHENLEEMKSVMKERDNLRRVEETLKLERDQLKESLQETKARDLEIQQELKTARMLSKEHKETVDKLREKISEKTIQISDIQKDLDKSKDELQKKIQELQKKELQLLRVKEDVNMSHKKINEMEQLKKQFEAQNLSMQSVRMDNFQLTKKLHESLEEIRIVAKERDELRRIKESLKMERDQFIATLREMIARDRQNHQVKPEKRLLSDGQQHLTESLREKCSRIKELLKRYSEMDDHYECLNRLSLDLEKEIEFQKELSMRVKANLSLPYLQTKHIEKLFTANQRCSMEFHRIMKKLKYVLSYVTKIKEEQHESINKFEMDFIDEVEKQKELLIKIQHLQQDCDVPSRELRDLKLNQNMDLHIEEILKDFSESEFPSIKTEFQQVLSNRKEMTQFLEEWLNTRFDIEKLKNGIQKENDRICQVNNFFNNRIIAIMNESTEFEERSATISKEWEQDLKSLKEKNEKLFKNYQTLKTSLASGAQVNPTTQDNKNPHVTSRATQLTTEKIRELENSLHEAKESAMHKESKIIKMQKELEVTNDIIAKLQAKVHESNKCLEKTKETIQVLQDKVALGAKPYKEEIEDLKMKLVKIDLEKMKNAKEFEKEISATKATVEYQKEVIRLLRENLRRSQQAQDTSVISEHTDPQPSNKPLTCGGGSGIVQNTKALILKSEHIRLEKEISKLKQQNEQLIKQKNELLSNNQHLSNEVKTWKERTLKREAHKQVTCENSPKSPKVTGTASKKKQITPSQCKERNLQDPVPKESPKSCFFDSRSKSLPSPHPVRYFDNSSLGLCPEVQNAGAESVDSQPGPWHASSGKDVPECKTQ

Structure (SMILES): CC(C)Oc1ccc(C(=O)N[C@H](CNC(=O)CN(C)C)Cc2ccc(-c3cn4cccc([C@H](C)O)c4n3)cc2)cc1Cl [GSK-923295A]
- Ki (Centromere protein E): 1.6 nM
- GI50 (HEC-1B cell line): 28 nM
- Activity (HN5): 3.38
- Activity (A204): 1.46
- GI50 (MOLT-16): 47 nM
- GI50 [1]: 69 nM
- GI50 (BeWo): 26 nM
- GI50 (MDA-MB-175-VII): 23 nM
- Activity (A549 [2]): 73%
- GI50 (OV-90): 61 nM
- Activity (CRO-AP2): 2.92
- Activity (UACC-62): 2.12
- Activity (SW 962): 2.46
- GI50 (NCI-H187): 68 nM
- Activity (COLO 320DM): 3.85
- Activity (SW-620): 2.91
- Activity [3]: 2.02
- Activity (ARH-77): 1.62
- Activity (MC-IXC): 2.67
- Activity (NCI-H596): 1.31
- GI50 (RL95-2): 49 nM
- Activity (EKVX): 2.69
- Activity (MCF7): 58%
- Activity (U-251 [4]): 3.04
- Activity [5]: 104%
- Activity (Malme-3M): 1.18
- GI50 (Capan-2): 119 nM
- GI50 (YAPC): 59 nM
- Activity (A549 [6]): 11%
- Time (MDA-MB-231): 47.1 days
- GI50 (HEC-1-A): 50 nM
- IC50 [7]: 2.3 nM
- Time (SK-OV-3): >95 days
- Time (MX1): 6.9 days
- Activity (SJRH30): 2.12
- GI50 (U-251 [8]): 26 nM
- GI50 (SK-MEL-28): 31 nM
- GI50 (SW 954): 22 nM
